# How the values were obtained:
# Format in all cases: functional, organism-based
# [1] = test system: Mycobacterium tuberculosis; test: Ability to inhibit partial growth (50+/-10%) against Mycobacterium tuberculosis H37Rv in Youman's medium
# Procedure, shortened: (§1)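 M. tuberculosis H37Rv was kept on Petrik's solid medium. A 3-mm loopful of a 14-day culture grown in Youman's medium was floated on 5.0 mL of Youman's (nonprotein) medium holding a range of compound concentrations diluted from stocks. Controls held medium or ethylene glycol. Tubes were sealed with paraffin and held at 37 °C. Growth was compared with controls weekly and scored at 21 days, in triplicate.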
# [2] = test system: Mycobacterium tuberculosis; test: Ability to inhibit 100%growth against Mycobacterium tuberculosis H37Rv in Youman's medium; procedure, shortened: as §1
# [3] = test system: Mycobacterium tuberculosis; test: Ability to inhibit 100%growth against Mycobacterium tuberculosis H37Rv in Youman's medium with 10% bovine serum
# Procedure, shortened: (§2)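 H37Rv from a 14-day Youman's culture was inoculated as a loopful floated on Youman's medium with 10% (v/v) freshly prepared bovine serum. The medium held a range of compound concentrations. Controls held medium or ethylene glycol. Tubes were sealed and held at 37 °C. Growth was compared with controls and scored at 21 days.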
# [4] = test system: Mycobacterium tuberculosis; test: Ability to inhibit partial growth (50+/-10%) against Mycobacterium tuberculosis H37Rv in Youman's medium with 10% bovine serum; procedure, shortened: as §2
# [5] = test system: Mycobacterium tuberculosis; test: Ability to inhibit partial growth (50+/-10%) against Mycobacterium tuberculosis strain no: 312 in Youman's medium
# Procedure, shortened: (§3)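 Clinical isolates (INH-resistant nos. 22443 and 312; streptomycin-resistant no. 14029) were kept on Lowenstein-Jensen or Petrik's medium, then moved to Youman's medium. 14-day cultures were inoculated into tubes holding a range of compound concentrations in Youman's medium. Controls held medium, ethylene glycol, INH and streptomycin. Tubes were sealed with paraffin and held at 37 °C for 4 weeks. Growth was compared with controls weekly and scored at 28 days, in triplicate.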
# [6] = test system: Mycobacterium tuberculosis; test: Ability to inhibit partial growth (50+/-10%) against Mycobacterium tuberculosis strain no: 22443 in Youman's medium; procedure, shortened: as §3
# [7] = test system: Mycobacterium tuberculosis; test: Ability to inhibit 100%growth against Mycobacterium tuberculosis strain no: 312 in Youman's medium.; procedure, shortened: as §3
# [8] = test system: Mycobacterium tuberculosis; test: Ability to inhibit 100%growth against Mycobacterium tuberculosis strain no: 22443 in Youman's medium.; procedure, shortened: as §3
# [9] = test system: Mycobacterium tuberculosis; test: Ability to inhibit 100% growth against Mycobacterium tuberculosis strain no :14029; procedure, shortened: as §3
# [10] = test system: Mycobacterium tuberculosis; test: Ability to inhibit partial growth (50+/-10%) against Mycobacterium tuberculosis strain no: 14029 in Youman's medium; procedure, shortened: as §3
smiles,measurement,setting,value
O=C(O)CNc1ccc2ncccc2c1,Concentration,[1],10 µg/mL
same,Concentration,[2],100 µg/mL
same,Concentration,[3],100 µg/mL
same,Concentration,[4],50 µg/mL
NNC(=O)CNc1ccc2ncccc2c1,Concentration,[1],25 µg/mL
same,Concentration,[2],100 µg/mL
same,Concentration,[3],100 µg/mL
same,Concentration,[4],50 µg/mL
COc1ccc2cc(NC(C)C(=O)NN)ccc2c1 (stereo unspecified),Concentration,[1],10 µg/mL
same,Concentration,[2],50 µg/mL
same,Concentration,[3],100 µg/mL
same,Concentration,[4],50 µg/mL
CN(CC(=O)NN)c1ccc2ccccc2c1,Concentration,[1],2 µg/mL
same,Concentration,[2],10 µg/mL
same,Concentration,[3],50 µg/mL
same,Concentration,[4],10 µg/mL
COc1ccc2cc(NCC(=O)NN)ccc2c1,Concentration,[1],5 µg/mL
same,Concentration,[2],10 µg/mL
same,Concentration,[3],50 µg/mL
same,Concentration,[4],10 µg/mL
NNC(=O)c1ccncc1,Concentration,[5],50 µg/mL
same,Concentration,[1],0.1 µg/mL
same,Concentration,[6],100 µg/mL
same,Concentration,[7],100 µg/mL
same,Concentration,[2],1 µg/mL
same,Concentration,[3],1 µg/mL
same,Concentration,[8],150 µg/mL
same,Concentration,[4],0.5 µg/mL
CC(Nc1ccc2ccccc2c1)C(=O)NN (stereo unspecified),Concentration,[1],0.5 µg/mL
same,Concentration,[2],1 µg/mL
same,Concentration,[3],50 µg/mL
same,Concentration,[4],10 µg/mL
NNC(=O)CNc1ccc2ccccc2c1,Concentration,[1],0.5 µg/mL
same,Concentration,[2],1 µg/mL
same,Concentration,[3],50 µg/mL
same,Concentration,[4],10 µg/mL
CC(CC(=O)NN)Nc1ccc2ncccc2c1 (stereo unspecified),Concentration,[1],50 µg/mL
same,Concentration,[2],100 µg/mL
same,Concentration,[3],150 µg/mL
same,Concentration,[4],100 µg/mL
CN[C@@H]1[C@H](O[C@H]2[C@H](O[C@H]3[C@H](O)[C@@H](O)[C@H](N=C(N)N)[C@@H](O)[C@@H]3N=C(N)N)O[C@@H](C)[C@]2(O)C=O)O[C@@H](CO)[C@H](O)[C@H]1O,Concentration,[9],2500 µg/mL
same,Concentration,[10],1000 µg/mL
O=C(CNc1ccc2ccccc2c1)N/N=C/c1ccncc1,Concentration,[1],0.5 µg/mL
same,Concentration,[2],1 µg/mL
same,Concentration,[3],100 µg/mL
same,Concentration,[4],10 µg/mL
O=C(O)CNc1ccc2ccccc2c1,Concentration,[1],100 µg/mL
same,Concentration,[2],1000 µg/mL
CC(CC(=O)NN)Nc1ccc2ccccc2c1 (stereo unspecified),Concentration,[1],5 µg/mL
same,Concentration,[2],10 µg/mL
same,Concentration,[3],100 µg/mL
same,Concentration,[4],50 µg/mL
CN(CC(=O)N/N=C/c1ccncc1)c1ccc2ccccc2c1,Concentration,[1],1 µg/mL
same,Concentration,[2],10 µg/mL
same,Concentration,[3],100 µg/mL
same,Concentration,[4],10 µg/mL

# From ChEMBL document CHEMBL1124611, “Synthesis and antitubercular activity of N-(2-naphthyl)glycine hydrazide analogues” (J Med Chem, 1989)
